# Screening results (PubChem)
# This is a sample that favours compounds with a hit; in the whole collection about 4.8% have one here.
# ATG4B inh: blocks human ATG4B protease cleavage of LC3 substrate | ATG4B cleavage of LC3-PLA2, NBD-HPC fluorescence, 1 h | inhibition, % at 8.33 µM | 0.51% of 340,000 active | AID 504462; in the data active = inhibition above about 40%
# NLRP3 yeast inh: inhibitors of NALP3 inflammasome in yeast; Yeast reconstituted NLRP3/ASC/caspase-1, beta-gal luminescence, 24 h; inhibition, % at 10 µM; 0.39% of 330,000 active; AID 2825;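 active = inhibition of 50% or more; inactive = inhibition below 50%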;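 note: plate controls were induced DMSO wells for no effect and uninduced yeast grown without galactose for full effect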
# ALR inh: blocks human ALR sulfhydryl oxidase activity | 3.8% of 290,000 active | purified ALR, DTT oxidation, H2O2 HRP-luminol luminescence | AID 485317 | inhibition, % (no concentration beside the values) | P55789;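 active = mean replicate inhibition above about 79%, with every replicate also reaching it, limit read from the data; inconclusive = only one of the two criteria met; inactive = mean below limit and not every replicate reaching it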
# UCH37 DUB inh: blocks the human deubiquitinase UCH37 | Q9Y5K5 | purified proteasome/UCH37, Ub-AMC cleavage fluorescence | inhibition, % (test concentration not listed) | 0.33% of 330,000 active;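 active = mean inhibition over replicate wells above about 20%, limit read from the data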;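 note: 0% = compound-free wells with enzyme and 100% = wells lacking proteasome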
# Target sequence (Q9Y5K5 whole entry, looked up): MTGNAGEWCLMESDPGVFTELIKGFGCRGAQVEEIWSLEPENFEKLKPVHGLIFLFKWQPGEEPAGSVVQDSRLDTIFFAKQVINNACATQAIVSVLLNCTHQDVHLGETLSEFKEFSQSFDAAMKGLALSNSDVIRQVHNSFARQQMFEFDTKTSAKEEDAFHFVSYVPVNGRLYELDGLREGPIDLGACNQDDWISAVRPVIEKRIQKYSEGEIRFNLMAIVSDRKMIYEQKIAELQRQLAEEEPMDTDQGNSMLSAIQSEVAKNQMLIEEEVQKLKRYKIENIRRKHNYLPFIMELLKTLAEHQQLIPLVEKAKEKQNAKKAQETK
#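 system = Proteasome-associated human UCH37 deubiquitinase | amount = 0.15 nM proteasome as dispensed | medium = pH 7.4 Tris-HCl (50 mM) with ovalbumin, ATP-MgCl2, DTT | incubation = 30 min preincubation with enzyme, 25 min cleavage at room temperature | detection = AMC fluorescence 355/460 nm | read-out basis = percent inhibition | controls = no-proteasome and no-compound wells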
# Calb FLC: C. albicans growth modulation with fluconazole; C. albicans CaCi-2 (fluconazole-resistant clinical isolate) + fluconazole, Alamar Blue growth, 48 h; growth inhibition, % (no concentration beside the values); 0.57% of 300,000 active; AID 1979;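 active = growth inhibition above about 58% in most replicates, limit read from the data, passing the limit was not always enough; inconclusive = exactly half the replicates above a set limit; inactive = most replicates below a set limit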;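 note: all wells also contain fluconazole at 8 µg/ml as a sub-toxic cotreatment; 0% = median of DMSO wells and 100% = median of geldanamycin control wells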
# NALP1 inh: NALP1 inhibition | 0.61% of 280,000 active | AID 2071 | inhibition, % at 10 µM | S. cerevisiae NALP1/ASC/caspase-1 growth, X-gal OD620, 72 h; in the data active = inhibition mostly above about 24%, no sharp cut-off; inactive = mostly below about 32%
# * = called active by the depositor; ? = inconclusive; · = no result given.
SMILES,ATG4B inh,NLRP3 yeast inh,ALR inh,UCH37 DUB inh,Calb FLC,NALP1 inh
CC(=O)N1CCc2cc(N=NC3=C(O)CC(C)(C)CC3=O)ccc21,3.3,14.1,-6.1,23.6*,7.4,-7.0
Cc1sc(NC(=O)CCl)c(C(=O)c2ccccc2)c1C,2.4,19.8,98.9*,3.4,-18.2,29.0
O=C(O)c1ccccc1NS(=O)(=O)c1cccc(C(F)(F)F)c1,-11.0,5.5,50.5,1.3,-11.0,15.4
O=C(O)c1ccc2c(c1)C(=O)N(c1ccc(Nc3ccccc3)cc1)C2=O,-6.6,19.9,97.6*,3.5,1.1,-3.4
CCCc1ccc(C(=O)NNc2cccc(C)c2)cc1,2.3,45.6,-4.6,-0.2,97.0*,7.8
COc1ccc2nc(-c3ccc(N)cc3)[nH]c2c1,-7.6,9.9,99.2*,-238.7,-0.5,-69.5
c1ccc(N2CCN(c3ncccn3)CC2)cc1,-10.0,45.7,97.7*,0.6,2.0,26.5*
CC(C)(C)c1ccc(C(=O)NC(=S)NNC(=O)COc2ccccc2)cc1,-9.0,22.9,98.8*,5.6,100.5*,-2.0
COc1ccccc1CNC(=O)CC(C)C,-8.9,-7.9,-5.3,3.6,-15.5,8.3
CC1(C)CC(=O)C(N=Nc2cc(Cl)c(Cl)c(Cl)c2)=C(O)C1,-5.0,7.2,1.6,3.6,5.6,0.1
CCN(CC)c1ccc(NC(=O)c2ccco2)c(C)c1,-4.3,12.5,98.9*,2.5,6.5,-2.5
O=C1CN(c2cc(Cl)cc(Cl)c2)C(=O)CN1N=Cc1cccnc1,·,·,·,3.3,·,·
COc1ccc(C=NOC/C(O)=C(\C#N)c2nc3ccccc3[nH]2)cc1,·,·,·,-2.0,·,·
CCOc1ccc(CCNC(=O)CS(=O)Cc2nc(-c3ccccc3C)oc2C)cc1OCC (configuration not stated),-14.6,12.2,98.7*,0.5,-8.4,22.4
Cc1cc(C)c(-c2cc(NC(=O)COC(=O)c3ccc(C#N)cc3)n(-c3ccccc3)n2)cc1C,-10.1,4.2,2.3,1.1,76.6*,28.2
Cc1cccc(NCC(=O)NN=Cc2cccc(Oc3ccccc3)c2)c1,·,·,·,1.9,·,·
O=[N+]([O-])c1ccc(OCCOc2ccccc2/C=N/n2cnnc2)cc1,-5.0,1.9,-10.7,·,1.2,33.8*
O=c1c2ccccc2c2ccccc2c(=O)n1CC1CCCO1 (configuration not stated),14.2,2.7,99.1*,-0.8,-12.7,13.0
Fc1ccc(NCc2cccnc2)cc1F,2.4,24.6,-14.6,3.0,-13.8,11.4
CC(=NOC(=O)c1ccccc1Br)c1ccc(C)cc1,·,·,·,1.5,·,·
Cc1cc(SCC(=O)N/N=C/c2ccc(C(=O)O)cc2)nc2ccccc12,0.1,9.3,99.3*,·,3.9,15.8
COc1cccc(N/N=C/c2cccc(Br)c2O)c1,0.6,9.8,98.8*,·,-6.8,-28.2
O=C(NCCCO)c1ccc(CSc2nc3ccccc3c(=O)[nH]2)cc1,0.6,10.5,99.7*,3.6,3.3,·
COCc1c(C(=O)NC2CCCCCC2)oc2ccccc12,3.5,1.2,89.2*,4.0,-38.2,3.5
COc1ccc(/C=C/C(=O)NC(=S)NNC(=O)c2cccs2)cc1OC,-0.1,8.2,99.0*,3.1,-3.1,·
SMILES,ATG4B inh,NLRP3 yeast inh,ALR inh,UCH37 DUB inh,Calb FLC,NALP1 inh
CN=c1scc(-c2cccs2)n1/N=C/c1ccc(O)c(O)c1O,2.4,19.4,98.8*,·,64.4,-1.5
COc1ccc(C=NN(C)C2=NS(=O)(=O)c3ccccc32)cc1,·,·,·,-452.8,·,·
CCOC(=O)c1c2ccccc2[n+]([O-])n1[C@@H](C)C(N)=O,-1.1,0.9,22.1,32.3*,11.9,·
CCCn1c(C(C)NC(=O)c2ccccc2)n[nH]c1=S (configuration not stated),-3.6,20.7,94.3*,2.4,2.3,-6.0
COc1ccc(OCC(=O)NN=Cc2ccco2)cc1,·,·,·,3.1,·,·
COc1cc(C=Nn2nnnc2N)cc(Cl)c1OC,·,·,·,3.7,·,·
CCOc1cc(C=NO)ccc1OCc1ccc(C)cc1,·,·,·,6.4,·,·
